Here are results for 20 compounds from ChEMBL document CHEMBL1134370, “Pharmacophore analysis of the nuclear oxysterol receptor LXRalpha” (J Med Chem, 2001).

The target in assay [1] is T1, Oxysterols receptor LXR-alpha (Homo sapiens) (UniProt Q13133).
T1 sequence (whole entry): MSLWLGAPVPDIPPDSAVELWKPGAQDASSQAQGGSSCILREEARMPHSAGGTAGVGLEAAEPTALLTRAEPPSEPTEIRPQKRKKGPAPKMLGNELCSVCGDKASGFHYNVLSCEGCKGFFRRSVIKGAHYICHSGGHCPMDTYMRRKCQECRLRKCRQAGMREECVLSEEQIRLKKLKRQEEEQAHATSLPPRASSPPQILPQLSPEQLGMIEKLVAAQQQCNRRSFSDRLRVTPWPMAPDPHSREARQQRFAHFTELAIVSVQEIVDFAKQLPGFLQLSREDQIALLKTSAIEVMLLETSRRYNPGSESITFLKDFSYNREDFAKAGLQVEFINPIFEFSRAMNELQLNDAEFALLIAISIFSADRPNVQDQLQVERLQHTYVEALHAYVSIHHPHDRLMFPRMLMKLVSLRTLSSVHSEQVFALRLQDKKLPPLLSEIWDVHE
Nature of the assay: Tested for its ability to activate Liver X receptor-alpha expressed as Relative efficacy determined by maximal increase in relative fluorescence in LiSA. A digest of the protocol: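 Human LXRα ligand-binding domain (aa 183-447) with a His tag, expressed in E. coli, biotinylated and coupled to streptavidin-allophycocyanin. A biotinylated SRC1 peptide (aa 675-699) was coupled to streptavidin-europium. Final concentrations: 10 nM protein and peptide in pH 7.5 MOPS buffer, compound 1 nM–100 µM. Incubated 2-4 h at room temperature; time-resolved FRET read at 665 nm. Efficacy is the maximal fluorescence increase relative to 24(S),25-epoxycholesterol.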

Assay [2] concerns the target T2, Oxysterols receptor LXR-alpha (Homo sapiens, UniProt Q13133).
T2 sequence (Q13133 whole entry): T1 sequence (whole entry)
Description: Concentration required for half maximal activity was calculated in human nuclear oxysterol receptor liver X receptor-alpha in LiSA. A digest of the protocol: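 Human LXRα ligand-binding domain (aa 183-447) with His tag, expressed in E. coli, purified and biotinylated. Protein and biotinylated SRC1 peptide (aa 675-699) were pre-bound to streptavidin-APC and streptavidin-europium. The final mix (10 nM each) was read by TR-FRET at 665 nm after 2-4 h at room temperature. Compounds 1 nM-100 µM; EC50 from half-maximal fluorescence, n = 3, standard error.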

Assay [3] addresses T1, Oxysterols receptor LXR-alpha (Homo sapiens). Description: Tested for its ability to activate Liver X receptor-alpha expressed as Relative efficacy determined by maximal increase in relative fluorescence in LiSA by 100 uM. A digest of the protocol: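 TR-FRET ligand-sensing assay of SRC1 peptide recruitment to biotinylated human LXRα LBD (aa 183-447, E. coli), 10 nM each in MOPS/NaF buffer pH 7.5. Run at room temperature for 2-4 h, read at 665 nm. Relative efficacy is the maximal increase in relative fluorescence compared with 24(S),25-epoxycholesterol. Compounds tested up to 100 µM.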

For assay [4], the target named is T2, Oxysterols receptor LXR-alpha. Description: Binding affinity towards LXR alpha receptor was determined in a competition binding assay.

Usually EC50 stands for the concentration needed to bring the measured effect to its halfway point. Usually Ki stands for the dissociation constant of the complex between target and ligand, obtained from inhibition or displacement. Lower therefore signals tighter binding.

`C[C@H](CCC(=O)N(C)C)[C@H]1CC[C@H]2[C@@H]3CC=C4C[C@@H](O)CC[C@]4(C)[C@H]3CC[C@]12C`: the RE in assay [1] amounted to 1.4. Besides, the EC50 in assay [2] is 170 nM.
In the same order, the values of `CC(C)C(=O)CC[C@@H](C)[C@H]1CC[C@H]2[C@@H]3CC=C4C[C@@H](O)CC[C@]4(C)[C@H]3CC[C@]12C` are 1.3 and 180 nM.
In assay [1], `CC(C)CCC[C@@H](C)[C@H]1CC[C@H]2[C@@H]3CC=C4C[C@@H](O)CC[C@]4(C)[C@H]3CC[C@]12C` had an RE of under 0.1.
As for `CNC(=O)CC[C@@H](C)[C@H]1CC[C@H]2[C@@H]3CC=C4C[C@@H](O)CC[C@]4(C)[C@H]3CC[C@]12C`, the RE in assay [1] worked out at 0.55. Also, the EC50 in assay [2] is 720 nM.
In the same order, the values of `CC(C)[C@H](O)CC[C@@H](C)[C@H]1CC[C@H]2[C@@H]3CC=C4C[C@@H](O)CC[C@]4(C)[C@H]3CC[C@]12C` are 0.85 and 220 nM.
As for `C[C@H](CC[C@H]1OC1(C)C)[C@H]1CC[C@H]2[C@@H]3CC=C4C[C@@H](O)CC[C@]4(C)[C@H]3CC[C@]12C`, the RE in assay [1] was found to be 1. In addition, the EC50 in assay [2] is 670 nM.
`C[C@H](C[C@@H](CO)C(C)(C)O)[C@H]1CC[C@H]2[C@@H]3CC=C4C[C@@H](O)CC[C@]4(C)[C@H]3CC[C@]12C` gave an RE in assay [1] of under 0.1.
`CC(C)[C@@H](O)CC[C@@H](C)[C@H]1CC[C@H]2[C@@H]3CC=C4C[C@@H](O)CC[C@]4(C)[C@H]3CC[C@]12C`: the RE in assay [1] stood at 1. In addition, the EC50 in assay [2] was 130 nM.
`CC(C)C[C@@H](O)C[C@@H](C)[C@H]1CC[C@H]2[C@@H]3CC=C4C[C@@H](O)CC[C@]4(C)[C@H]3CC[C@]12C`: in assay [1], the RE is under 0.1.
On to `CC(C)C[C@H](O)C[C@@H](C)[C@H]1CC[C@H]2[C@@H]3CC=C4C[C@@H](O)CC[C@]4(C)[C@H]3CC[C@]12C`, for which, in assay [1], the RE stood at 0.7. Further, the EC50 in assay [2] is 5900 nM.
In turn, `C[C@H](CNC(=O)N(C)C)[C@H]1CC[C@H]2[C@@H]3CC=C4C[C@@H](O)CC[C@]4(C)[C@H]3CC[C@]12C` returned an RE in assay [1] of under 0.1.
Consider `CC(C)CC[C@@H](O)[C@@H](C)[C@H]1CC[C@H]2[C@@H]3CC=C4C[C@@H](O)CC[C@]4(C)[C@H]3CC[C@]12C` [22(R)-HYDROXYCHOLESTEROL], for which the RE in assay [1] was found to be 0.85. For the same compound, the concentration giving a half-maximal response (EC50) in assay [2] is 325 nM.
In assay [1], `C[C@H](CC[C@@H]1OC1(C)C)[C@H]1CC[C@H]2[C@@H]3CC=C4C[C@@H](O)CC[C@]4(C)[C@H]3CC[C@]12C` [24(S),25-EPOXYCHOLESTEROL] showed an RE of 1. For the same compound, in assay [2], the EC50 was 460 nM.
For `CC(C)C(=O)NC[C@@H](C)[C@H]1CC[C@H]2[C@@H]3CC=C4C[C@@H](O)CC[C@]4(C)[C@H]3CC[C@]12C`, in assay [1], the RE was under 0.1.
In assay [1], `C[C@H](CCC(=O)O)[C@H]1CC[C@H]2[C@@H]3CC=C4C[C@@H](O)CC[C@]4(C)[C@H]3CC[C@]12C` had an RE of 0.2. Also, in assay [2], the EC50 was 3000 nM.
The compound `C[C@H](CCCC(C)(C)O)[C@H]1CC[C@H]2[C@@H]3CC=C4C[C@@H](O)CC[C@]4(C)[C@H]3CC[C@]12C` returned an RE in assay [1] of 0.35. Also, in assay [2], the EC50 is 1160 nM.
In assay [1], `COC(=O)CC[C@@H](C)[C@H]1CC[C@H]2[C@@H]3CC=C4C[C@@H](O)CC[C@]4(C)[C@H]3CC[C@]12C` had an RE of 1.1. Besides, the EC50 in assay [2] is 105 nM.
In the same order, the values of `CC(C)CCC[C@](C)(O)[C@H]1CC[C@H]2[C@@H]3CC=C4C[C@@H](O)CC[C@]4(C)[C@H]3CC[C@@]21C` are 1 and 470 nM.
In the case of `CC(C)CC[C@H](O)[C@@H](C)[C@H]1CC[C@H]2[C@@H]3CC=C4C[C@@H](O)CC[C@]4(C)[C@H]3CC[C@]12C`, the RE in assay [3] was under 0.1. Besides, in assay [4], the Ki was determined as 180 nM.
`C[C@@H](CO)CCC[C@@H](C)[C@H]1CC[C@H]2[C@@H]3CC=C4C[C@@H](O)CC[C@]4(C)[C@H]3CC[C@]12C` came in with an RE in assay [1] of 0.3. Further, the EC50 in assay [2] was 250 nM.
